A selection: hits, their analogues and other compounds. The true share with any hit is near 2.6%.
MC4R antag cAMP = antagonists of human melanocortin 4 receptor (MC4R); MC4R-expressing cells, MTII-stimulated cAMP, LANCE TR-FRET; inhibition, % at 6.5 µM; 360,000 compounds, 0.48% hits; AID 540295;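 active = inhibition above its plate's cutoff, the mean of tested wells on that plate plus 3 SD, cut at about 29% in these data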;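 also: 0% = Melanotan II alone and 100% = Melanotan II plus saturating MCL0020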
Target sequence (P32245 whole entry, looked up): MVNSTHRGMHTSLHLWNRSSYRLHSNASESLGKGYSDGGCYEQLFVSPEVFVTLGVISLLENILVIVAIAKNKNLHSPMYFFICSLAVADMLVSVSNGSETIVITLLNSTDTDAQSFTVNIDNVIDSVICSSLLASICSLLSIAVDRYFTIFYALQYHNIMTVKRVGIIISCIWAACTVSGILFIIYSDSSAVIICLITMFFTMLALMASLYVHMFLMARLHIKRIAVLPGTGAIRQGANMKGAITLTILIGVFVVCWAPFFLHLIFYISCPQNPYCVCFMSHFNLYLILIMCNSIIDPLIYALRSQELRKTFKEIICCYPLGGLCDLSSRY
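Material: U2OS-MC4R stable cell line | Reagent: Melanotan II challenge after compound preincubation | Doses: One concentration, 6.5 µM nominal | Incubation: 30-min compound preincubation, 1-h Melanotan II challenge, 1-h detection, room temperature | Signal: TR-FRET cAMP assay | Replicates: One well per compound, no replicates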
Granule exo inh = blocks lytic granule exocytosis; 360,000 compounds, 0.66% hits; AID 651702; TALL-104 LAMP-1 surface exposure, flow cytometry; cells stimulated with thapsigargin and PMA; inhibition, % at 10 µM;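 active = inhibition above about 55%, limit read from the data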
T cell modulator = modulates CD8 T cell binding to vesicles. 2C CD8+ T cell-vesicle binding, flow cytometry; active compounds read low. 330,000 compounds, 0.068% hits. response (vesicle binding), % at 7 µM. AID 2052;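 active = response, share of CD8 T cells binding vesicles, and their 90th percentile fluorescence all below set limits, cut at about 80% in these data, passing the limit was not always enough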;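 also: values below 100% mean blocked vesicle binding to the CD8+ T cells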
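System: murine 2C transgenic CD8+ T lymphocytes; also added: QL9-loaded Drosophila micro-vesicles; times: binding 1.5 h at 37 °C; measured by: flow cytometry, PE anti-B7-1 (FL2) versus Alexa647 anti-CD8 (FL8), PFA-fixed; control set: Peptide-free naked vesicles (low) and QL9 vesicles with 0.7% DMSO vehicle (high)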
EP2 modulator = modulators of human EP2 prostaglandin E2 receptor; P43116; EP2-expressing cells, cAMP HTRF FRET, PGE2 co-stimulation; induction, % at 25 µM; 260,000 compounds, 0.83% hits;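 active = compounds whose cAMP rise, as percent of the full-agonist control response, exceeds 60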;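 also: rat C6 glioma line stably carrying human EP2 under a CMV promoter; the protocol text gives 20 µM as final concentration; 100% = response of wells given 1 µM PGE2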
MC4R ag barr = human MC4R agonism via beta-arrestin; P32245; U2OS MC4R beta-arrestin complementation, luminescence; percent of melanotan II response, DMSO zero; activation, % at 8.9 µM; 360,000 compounds, 0.98% hits;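 active = activation above a per-plate cutoff, the mean activation of sample wells on that plate plus 3 SD, cut at about 8% in these data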
EP2 antag = blocks the human prostaglandin E2 receptor EP2. P43116. C6 glioma cells expressing human EP2, cAMP TR-FRET; cells stimulated with saturating PGE2. inhibition, % at 25 µM. 260,000 compounds, 0.52% hits. AID 1422;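 active = percent inhibition above 40 after rounding to a whole number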;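 also: rat C6 glioma host cells with rolipram phosphodiesterase inhibitor present; the protocol text gives 20 µM as final concentration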
cAMP nonselect = nonselective cAMP signaling inhibitor, MC4R antagonist counter-screen. shares compounds with MC4R antag cAMP. parental U2OS, forskolin cAMP, LANCE TR-FRET. inhibition, % at 6.5 µM. 1,600 compounds, 26% hits;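 active = mean inhibition over triplicates above the low-control well mean plus 3 SD, set per campaign, cut at about 13% in these data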;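 also: signal is single emission at 671 nm which falls as cellular cAMP rises; 0% = forskolin-stimulated wells and 100% = buffer without forskolin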
MC4R cAMP antag = human MC4R cAMP antagonism confirmation; inhibition, % at 6.5 µM; shares compounds with MC4R antag cAMP; AID 602195; MC4R-expressing cells, MTII-stimulated cAMP, TR-FRET; 1,600 compounds, 27% hits; in the data active = inhibition above about 29%;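 also: 0% = agonist stimulated wells alone and 100% = agonist stimulated wells plus saturating reference antagonist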
Starred values were filed as active, the others as inactive; . = no result shown.

SMILES | MC4R antag cAMP | Granule exo inh | T cell modulator | EP2 modulator | MC4R ag barr | EP2 antag | cAMP nonselect | MC4R cAMP antag
NS(=O)(=O)c1ccc(O)c(NC(=O)c2ccc([N+](=O)[O-])cc2)c1 | 29* | -2 | 297 | 31 | -1 | 8 | -6 | -9
COc1ccccc1NC(=O)N(C)C[C@H]1Oc2cc(Br)ccc2S(=O)(=O)N([C@H](C)CO)C[C@H]1C | 6 | 2 | . | . | -1 | . | . | .
COc1cccc(C(=O)c2c[nH]c(C(=O)NCc3cccnc3)c2)c1 | 30* | -2 | 768 | -69 | -1 | 8 | 3 | 12
COc1cc(CN2C(=O)C(CCc3ccccc3)ON=C2c2cnccn2)cc(OC)c1 (stereo not drawn) | 16 | 6 | . | . | 0 | . | . | .
Cc1ccc(N=C(NO)c2cnccc2C(F)(F)F)c(C)c1 | 30* | -4 | 164 | . | 1 | . | -1 | -10
Cc1cc2cc3c(cc2nc1SCC(=O)NCc1ccc2c(c1)OCO2)OCO3 | . | . | . | 47 | . | 17 | . | .
Cc1ccc(-n2nc(-c3ccc(OC(F)(F)F)cc3)cc2N)cc1C | 29* | -4 | 789 | -3 | 4 | 12 | 4 | 8
COc1ccccc1NC(=O)Nc1nc(CC(=O)Nc2ccc(N(C)C)cc2)cs1 | 1 | -1 | 148 | . | -1 | . | . | .
Nc1ccc(Cl)cc1C(=O)OCC(=O)NC1CCS(=O)(=O)C1 (stereo not drawn) | -3 | 6 | 514 | -1 | -2 | 8 | . | .
CC(C)c1cc(Cn2c3ccccc3c(=O)n2C(C)C)on1 | . | -4 | . | . | . | . | . | .
C/C(=N/NC(=O)CN(c1ccccc1)S(=O)(=O)c1ccccc1)c1ccccc1O | 30* | 10 | 164 | . | 0 | . | 0 | 14
CCOc1ccccc1N(C(=O)c1ccco1)C(C(=O)NC1CCCC1)c1ccccc1 (stereo not drawn) | . | . | . | 42 | . | 12 | . | .
CCC1CCCCN1S(=O)(=O)c1ccc(NC(=O)c2nc(S(C)(=O)=O)ncc2Cl)cc1 (stereo not drawn) | 83* | 30 | 508 | . | -4 | . | 11 | 66*
COc1cc(OC)cc(C(=O)Nc2nc3ccc(S(C)(=O)=O)cc3s2)c1 | 34* | 0 | 205 | -15 | -3 | 11 | -2 | -5
O=C(CSCc1ccc(Br)cc1)Nc1ccccc1C(=O)N1CCOCC1 | 23 | -1 | 333 | . | -2 | . | . | .
CCN1CCN(C(c2cccc(OC)c2)c2sc3nc(C)nn3c2O)CC1 (stereo not drawn) | -1 | -3 | 472 | 17 | -1 | 2 | . | .
C=CCn1cnnc1SCC(=O)N(C1CCCCC1)C1CCS(=O)(=O)C1 (stereo not drawn) | 1 | -10 | 409 | . | -1 | . | . | .
COc1cc(C2NCC(c3ccc(Cl)cc3Cl)c3c2[nH]c2ccccc32)cc(OC)c1OC (stereo not drawn) | 36* | -1 | 177 | 15 | 6 | 3 | 6 | 11
CCOc1ccccc1N(C(=O)c1snc(C(N)=O)c1N)C(C(=O)NCc1ccccc1)c1ccc(O)cc1 (stereo not drawn) | 31* | 42 | . | . | -2 | . | 2 | 5
CCCCC(=O)OCC(=O)c1cc(C)n(-c2c(C)n(C)n(-c3ccccc3)c2=O)c1C | 31* | 1 | 446 | 23 | 0 | 4 | 0 | 0
COc1cc(NC(=O)C2=C(N3CCOCC3)/C(=C\c3ccc(N(C)C)cc3)CCC2)cc(OC)c1OC | -15 | 4 | 294 | -55 | 2 | 10 | . | .
Cc1ccc(NC(=O)CN2CCC(NC(=O)c3cccc(F)c3)CC2)cc1C | 30* | -2 | 151 | . | 3 | . | 2 | -7
COc1cc2c(cc1NC(=O)CN1C(=O)NC3(CCc4ccccc43)C1=O)oc1ccccc12 (stereo not drawn) | 44* | 5 | 303 | -1 | 0 | 8 | 2 | 27

Assay outcomes (PubChem)
